Data set [1] in a line: Time for hydrolysis of half the starting material was studied at a temperature of 27 degrees celsius and aqueous 50 mM phosphate + 10 % p-dioxane (pH 7.6) as medium. The data set is classed as ADME. The conditions noted are these: phosphate buffer with 10% p-dioxane. In short, it runs like this:
(§1)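 Hydrolysis in aqueous 50 mM potassium phosphate, pH 7.6, starting at 0.05 mM substrate. Nitrophenol release was followed spectrophotometrically at 400 nm. Half-life is the time for hydrolysis of half the starting material.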

A short description of data set [2]: Time for hydrolysis of half the starting material was studied at a temperature of 23 degrees celsius and aqueous 50 mM phosphate + 10 % p-dioxane (pH 7.6) as medium. It counts as ADME, Rattus norvegicus. The conditions noted are these: phosphate buffer with 10% p-dioxane. In short, it runs like this: as §1
The test system of data set [3] is LM. Briefly: Rate of incorporation of [3H]- into DNA fraction of mouse LM(TK-) cells after 19h of pre-incubation, expressed as cpm 1/(10e6 cells) 1/h. The data set is classed as functional. In outline: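 LM(TK-) thymidine-kinase-deficient mouse fibroblasts in DMEM with 10% FBS at 37 °C in 5% CO2. Cells were exposed to [methyl-3H]-labeled compound at 0.9 μM and 1 μCi/mL (0.5% EtOH) for 19 h. Acid-insoluble 3H was counted on CCl3CO2H-washed filters. Rate was expressed per 10^6 cells per hour, using Coulter counts.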

A short description of data set [4]: Time for hydrolysis of half the starting material was studied at a temperature of 37 degrees celsius and aqueous 50 mM phosphate (pH 6) as medium. The data set is classed as ADME. As to conditions: phosphate buffer. In short, it runs like this:
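Stability in 50 mM potassium phosphate at pH 7.6 or 6.0, 37 °C, followed by paper electrophoresis for up to 72 h. Half-life is the time for hydrolysis of half the starting material.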

Data set [5] is described as follows: Time for hydrolysis of half the starting material was studied at a temperature of 37 degrees celsius and aqueous 50 mM phosphate + 10 % p-dioxane (pH 7.6) as medium(d=no hydrolysis after 72 h). The data set is classed as ADME. As to conditions: phosphate buffer with 10% p-dioxane.
A short description of data set [6]: Time for hydrolysis of half the starting material was studied at a temperature of 27 degrees celsius and aqueous 50 mM phosphate (pH 7.6) as medium. The data set is classed as ADME. The conditions noted are these: phosphate buffer. In outline: as §1
In data set [7] the test system is LM. Briefly: Rate of incorporation of [3H]-into DNA fraction of mouse LM(TK-) cells after 2 hr of pre-incubation, expressed as cpm 1/(10e6 cells) 1/h. It counts as functional. In short, it runs like this:
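LM(TK⁻) mouse L fibroblasts (thymidine-kinase deficient) in DMEM with 10% FBS, 37 °C, 5% CO2. Seeded in 6-cm dishes and grown overnight. Medium replaced with 0.017 μM [1',2',5-³H]-2'-deoxycytidine at 1 μCi/mL, 0.5% EtOH, for 2 h. Cells trypsinized, filter-collected, washed with 5% CCl3CO2H and 70% ethanol, then scintillation-counted. Zero-time blanks taken; cells per dish counted by Coulter.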

`CCOP(=O)(Oc1ccc([N+](=O)[O-])cc1)Oc1ccc([N+](=O)[O-])cc1`: in data set [1], the half-life is 2 h.
Regarding `Cc1cn([C@H]2C[C@H](O)[C@@H](COP(=O)(Oc3cccc([N+](=O)[O-])c3)Oc3cccc([N+](=O)[O-])c3)O2)c(=O)[nH]c1=O`, the half-life in data set [2] is 4.75 h. Besides, the Activity in data set [3] was 18.1.
`Cc1cn([C@H]2C[C@H](O)[C@@H](COP(N)(N)=O)O2)c(=O)[nH]c1=O`: the half-life in data set [4] and in data set [5] was more than 72 h throughout.
Take `Cc1cn([C@H]2C[C@H](O)[C@@H](COP(=O)(Oc3ccc([N+](=O)[O-])cc3)Oc3ccc([N+](=O)[O-])cc3)O2)c(=O)[nH]c1=O`: the half-life is 0.83 h in data set [6] and 0.58 h in data set [1].
As to `Cc1cn([C@H]2C[C@H](O)[C@@H](COP(=O)(O)Oc3cccc([N+](=O)[O-])c3)O2)c(=O)[nH]c1=O`, in data set [3], the Activity was found to be 37.6.
`Nc1ccn([C@H]2C[C@H](O)[C@@H](CO)O2)c(=O)n1` [DOXECITINE] showed an Activity in data set [7] of 21960.
The compound `Cc1cn([C@H]2C[C@H](O)[C@@H](CO)O2)c(=O)[nH]c1=O` [DOXRIBTIMINE] showed an Activity in data set [3] of 53.
